Source: ChEMBL document CHEMBL4699460, “Integrating DNA-encoded chemical libraries with virtual combinatorial library screening: Optimizing a PARP10 inhibitor” (Bioorg Med Chem Lett, 2020)

Assays:
[1] = biological target: T1, Protein mono-ADP-ribosyltransferase PARP10 (Homo sapiens, UniProt Q53GL7); assay: (§1) Inhibition of N-terminal FLAG-tagged and C-terminal strep-tagged human PARP10 (805 to 1025 residues) expressed in baculovirus infected Sf9 cells assessed as reduction in NAD+-dependent ADP ribosylation using histone as substrate incubated for 1 hr in presence of biotinylated NAD+ and activated DNA by chemiluminescence based microplate reader assay
T1 sequence (Q53GL7 whole entry): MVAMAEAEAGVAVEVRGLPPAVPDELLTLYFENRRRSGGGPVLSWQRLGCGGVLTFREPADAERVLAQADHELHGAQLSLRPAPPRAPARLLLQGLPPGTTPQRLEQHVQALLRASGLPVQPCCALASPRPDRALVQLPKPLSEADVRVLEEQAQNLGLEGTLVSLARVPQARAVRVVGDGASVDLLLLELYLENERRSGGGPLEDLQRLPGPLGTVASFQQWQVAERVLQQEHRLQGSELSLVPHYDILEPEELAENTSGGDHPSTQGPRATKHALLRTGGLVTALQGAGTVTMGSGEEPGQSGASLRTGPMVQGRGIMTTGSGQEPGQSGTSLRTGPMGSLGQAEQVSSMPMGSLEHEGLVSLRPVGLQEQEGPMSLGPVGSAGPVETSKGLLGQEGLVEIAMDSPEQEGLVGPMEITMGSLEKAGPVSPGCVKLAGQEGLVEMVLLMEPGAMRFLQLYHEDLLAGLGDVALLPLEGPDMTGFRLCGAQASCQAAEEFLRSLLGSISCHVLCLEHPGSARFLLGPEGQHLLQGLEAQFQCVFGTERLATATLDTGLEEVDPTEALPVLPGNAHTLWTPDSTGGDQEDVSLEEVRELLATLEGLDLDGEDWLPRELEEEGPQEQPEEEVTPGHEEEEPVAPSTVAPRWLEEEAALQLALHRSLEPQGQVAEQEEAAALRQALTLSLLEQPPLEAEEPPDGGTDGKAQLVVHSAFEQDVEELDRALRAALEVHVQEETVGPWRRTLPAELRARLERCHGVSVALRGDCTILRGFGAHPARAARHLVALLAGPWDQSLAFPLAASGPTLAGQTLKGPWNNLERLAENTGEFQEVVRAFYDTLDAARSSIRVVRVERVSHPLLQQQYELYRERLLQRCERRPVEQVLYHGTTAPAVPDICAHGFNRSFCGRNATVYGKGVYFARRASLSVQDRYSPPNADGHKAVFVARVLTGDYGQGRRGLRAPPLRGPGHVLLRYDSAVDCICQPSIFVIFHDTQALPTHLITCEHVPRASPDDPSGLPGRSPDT
In short: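 The IC50 was derived from a concentration-dependent inhibition curve for PARP10 in the histone ADP-ribosylation assay.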

[2] = biological target: T2, Protein mono-ADP-ribosyltransferase PARP10 (Homo sapiens) (UniProt Q53GL7); assay: as §1, with “substrate at 1 uM” for “substrate”
T2 sequence (whole entry): T1 sequence (Q53GL7 whole entry)

[3] = biological target: T2, Protein mono-ADP-ribosyltransferase PARP10 (Homo sapiens); assay: as §1, with “substrate at 10 uM” for “substrate”, “assay relative to control” for “assay”
[4] = biological target: Protein mono-ADP-ribosyltransferase PARP14 (Homo sapiens) (UniProt Q460N5); assay: (§2) Inhibition of N-terminal His-GST tagged human PARP14 (1470 to 1801 residues) expressed in baculovirus infected Sf9 cells assessed as reduction in NAD+-dependent ADP ribosylation using histone as substrate at 1 uM incubated for 1 hr in presence of biotinylated NAD+ and activated DNA by chemiluminescence based microplate reader assay relative to control
Protein mono-ADP-ribosyltransferase PARP14 (Homo sapiens), sequence (Q460N5 whole entry, the tested form may be a part): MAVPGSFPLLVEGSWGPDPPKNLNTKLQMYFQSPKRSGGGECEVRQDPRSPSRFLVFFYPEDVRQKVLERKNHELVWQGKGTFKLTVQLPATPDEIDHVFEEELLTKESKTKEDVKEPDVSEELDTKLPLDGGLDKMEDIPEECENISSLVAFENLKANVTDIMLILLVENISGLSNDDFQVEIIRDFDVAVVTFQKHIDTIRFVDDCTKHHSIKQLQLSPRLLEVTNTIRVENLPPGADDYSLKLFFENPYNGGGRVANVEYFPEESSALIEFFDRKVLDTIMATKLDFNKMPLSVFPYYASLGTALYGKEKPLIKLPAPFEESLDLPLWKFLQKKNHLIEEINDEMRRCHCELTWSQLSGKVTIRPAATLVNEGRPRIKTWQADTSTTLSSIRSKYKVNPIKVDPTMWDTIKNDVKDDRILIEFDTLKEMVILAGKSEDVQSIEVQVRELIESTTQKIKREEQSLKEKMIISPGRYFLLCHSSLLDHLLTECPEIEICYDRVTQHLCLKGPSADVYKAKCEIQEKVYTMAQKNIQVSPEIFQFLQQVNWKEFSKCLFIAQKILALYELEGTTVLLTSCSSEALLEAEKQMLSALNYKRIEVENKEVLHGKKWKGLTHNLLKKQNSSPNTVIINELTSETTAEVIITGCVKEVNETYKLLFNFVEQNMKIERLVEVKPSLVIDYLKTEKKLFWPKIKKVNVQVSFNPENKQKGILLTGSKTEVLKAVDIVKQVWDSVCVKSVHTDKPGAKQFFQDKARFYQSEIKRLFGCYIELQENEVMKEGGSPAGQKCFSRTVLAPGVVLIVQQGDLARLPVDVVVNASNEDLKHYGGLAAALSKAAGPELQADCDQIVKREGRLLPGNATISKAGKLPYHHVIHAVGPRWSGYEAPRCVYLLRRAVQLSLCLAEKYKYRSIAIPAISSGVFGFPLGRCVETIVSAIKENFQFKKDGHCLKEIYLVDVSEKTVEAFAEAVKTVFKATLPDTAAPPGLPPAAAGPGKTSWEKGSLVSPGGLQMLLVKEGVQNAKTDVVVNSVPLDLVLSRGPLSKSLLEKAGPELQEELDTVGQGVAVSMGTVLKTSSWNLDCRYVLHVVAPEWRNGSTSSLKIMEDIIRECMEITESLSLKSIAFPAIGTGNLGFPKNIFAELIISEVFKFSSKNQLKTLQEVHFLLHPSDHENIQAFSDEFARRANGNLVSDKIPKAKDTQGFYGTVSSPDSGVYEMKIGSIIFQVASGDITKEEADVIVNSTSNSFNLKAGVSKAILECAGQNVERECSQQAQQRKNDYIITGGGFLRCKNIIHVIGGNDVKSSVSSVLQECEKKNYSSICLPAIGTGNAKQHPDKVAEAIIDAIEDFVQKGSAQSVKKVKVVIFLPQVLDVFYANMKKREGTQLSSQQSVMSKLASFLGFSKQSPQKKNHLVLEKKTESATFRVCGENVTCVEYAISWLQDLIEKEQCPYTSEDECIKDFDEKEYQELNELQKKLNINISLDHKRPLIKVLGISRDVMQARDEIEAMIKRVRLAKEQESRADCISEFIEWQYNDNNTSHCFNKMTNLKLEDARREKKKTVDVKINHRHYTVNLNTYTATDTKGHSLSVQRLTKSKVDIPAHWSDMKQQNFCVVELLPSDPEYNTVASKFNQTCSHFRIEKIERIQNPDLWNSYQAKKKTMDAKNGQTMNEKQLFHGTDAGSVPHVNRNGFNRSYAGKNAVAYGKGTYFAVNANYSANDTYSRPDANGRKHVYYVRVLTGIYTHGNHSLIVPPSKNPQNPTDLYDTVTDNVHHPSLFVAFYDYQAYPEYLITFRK

[5] = biological target: T3, Protein mono-ADP-ribosyltransferase PARP12 (Homo sapiens) (UniProt Q9H0J9); assay: as §2, with “human PARP12 (500” for “human PARP14 (1470”, “to 701” for “to 1801”, “at 10” for “at 1”
T3 sequence (whole entry): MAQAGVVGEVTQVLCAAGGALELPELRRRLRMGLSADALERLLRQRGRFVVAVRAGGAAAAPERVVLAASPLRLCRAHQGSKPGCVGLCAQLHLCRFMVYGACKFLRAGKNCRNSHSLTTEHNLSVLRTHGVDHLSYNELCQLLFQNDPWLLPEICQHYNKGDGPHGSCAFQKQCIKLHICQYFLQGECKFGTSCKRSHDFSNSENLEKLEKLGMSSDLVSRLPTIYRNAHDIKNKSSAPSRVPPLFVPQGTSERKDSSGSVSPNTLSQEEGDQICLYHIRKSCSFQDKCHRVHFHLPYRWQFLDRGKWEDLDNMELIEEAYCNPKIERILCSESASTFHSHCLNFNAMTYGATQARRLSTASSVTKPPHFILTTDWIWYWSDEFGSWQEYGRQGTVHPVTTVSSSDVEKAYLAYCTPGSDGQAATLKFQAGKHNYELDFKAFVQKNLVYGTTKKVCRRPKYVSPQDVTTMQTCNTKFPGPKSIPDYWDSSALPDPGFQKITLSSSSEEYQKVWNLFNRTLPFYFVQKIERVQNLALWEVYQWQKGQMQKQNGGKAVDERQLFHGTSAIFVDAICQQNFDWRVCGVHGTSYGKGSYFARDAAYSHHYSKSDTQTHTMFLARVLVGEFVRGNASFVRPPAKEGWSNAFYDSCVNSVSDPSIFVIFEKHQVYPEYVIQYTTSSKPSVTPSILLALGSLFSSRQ

[6] = biological target: Protein mono-ADP-ribosyltransferase PARP14 (Homo sapiens) (UniProt Q460N5); assay: as §2, with “at 10” for “at 1”

IC50 [1] [µM]	inhibition [2] [%]	inhibition [3] [%]	inhibition [4] [%]	inhibition [5] [%]	inhibition [6] [%]	Compound
3.9	25	90	21	16		CC1(CNC(=O)COc2cccc3c2CCCC3=O)CCN(C(=O)CCc2nc3ccccc3[nH]c2=O)CC1
6				< 25	< 25	CNC(=O)[C@H](CNC(=O)CCc1nc2ccccc2[nH]c1=O)NC(=O)c1ccc2c(c1)CCCC2=O
